ChEMBL document CHEMBL1157201, “1,5-Disubstituted 1,2,3-triazoles as cis-restricted analogues of combretastatin A-4: Synthesis, molecular modeling and evaluation as cytotoxic agents and inhibitors of tubulin” (Bioorg Med Chem, 2008)

Test system: SK-BR-3
Test: Cytotoxicity against human SK-BR3 cells assessed as [3H]thymidine incorporation after 72 hrs by microplate scintillation counter
Format: functional, cell-based
Settings: not given
How it was run: (§1)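 RPMI 1640 with 2 mM L-glutamine, plus 5% FCS (WM35, WM239) or 10% FCS (SKOV, OVCAR, MDA-MB231, SK-BR 3); SK-BR 3 medium also had 12,5 µM insulin. 1 µCi [3H]thymidine label for the final 24 h. Controls got solvent-only medium. Values are medians of three experiments.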

Compound | IC50 [nM]
COc1ccc(-c2cnnn2-c2cc(OC)c(OC)c(OC)c2)cc1N | 4
COc1ccc(/C=C\c2cc(OC)c(OC)c(OC)c2)cc1O [COMBRETASTATIN A4] | 5.1

Test system: K562
Test: Cytotoxicity against human K562 cells after 5 days by MTT assay
Format: functional, cell-based
Settings: K562, 120 h
How it was run: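 K562 chronic myelogenous leukemia cells grown in antibiotic-free RPMI with 2-mercaptoethanol (2 μM), L-glutamine (2 mM) and 10% FCS, seeded at ca 40,000 cells/mL. DMSO-dissolved drug added as a serial dilution series, with a drug-free control. Incubated 37 °C, 5% CO2. MTT (3 mg/mL in PBS) added for 3 h, formazan dissolved in DMSO, OD read at 540 and 690 nm. IC50 derived graphically as percentage of control growth.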

Compound | IC50 [nM]
COc1ccc(-c2cn(-c3cc(OC)c(OC)c(OC)c3)nn2)cc1[N+](=O)[O-] | > 10000
COc1ccc(-n2nncc2-c2cc(OC)c(OC)c(OC)c2)cc1N | 570
COc1ccc(-c2cnnn2-c2cc(OC)c(OC)c(OC)c2)cc1 | 27
COc1ccc(-c2cnnn2-c2cc(OC)c(OC)c(OC)c2)cc1[N+](=O)[O-] | 460
COc1ccc(-c2cnnn2-c2cc(OC)c(OC)c(OC)c2)cc1N | 11
COc1ccc(-n2nncc2-c2cc(OC)c(OC)c(OC)c2)cc1 | 4000
COc1ccc(-c2cn(-c3cc(OC)c(OC)c(OC)c3)nn2)cc1N | 1300
COc1ccc(-n2nncc2-c2cc(OC)c(OC)c(OC)c2)cc1Br | 3600
COc1ccc(-n2nncc2-c2cc(OC)c(OC)c(OC)c2)cc1O | 410
COc1ccc(-c2cnnn2-c2cc(OC)c(OC)c(OC)c2)cc1Br | 57
COc1ccc(-n2nncc2-c2cc(OC)c(OC)c(OC)c2)cc1[N+](=O)[O-] | > 10000
COc1ccc(/C=C\c2cc(OC)c(OC)c(OC)c2)cc1O [COMBRETASTATIN A4] | 10

Target: Tubulin (Sus scrofa, UniProt P02554+P02550)
Test: Inhibition of pig brain tubulin polymerization
Settings: not given
How it was run: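 Porcine brain tubulin stored at -78 °C. Mixed with Mes buffer (0.1 M Mes, 1 mM EGTA, 0.5 mM MgCl2, pH 6.6) and GTP (stock 5 mM) plus drug in DMSO, in a plate prechilled 30 min at 4 °C. Absorbance at 350 nm followed 60 min at 25 °C against drug-only blanks and untreated controls. IC50 derived graphically as percentage of control assembly.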

Compound | IC50 [nM]
COc1ccc(-n2nncc2-c2cc(OC)c(OC)c(OC)c2)cc1N | > 20000
COc1ccc(-c2cnnn2-c2cc(OC)c(OC)c(OC)c2)cc1 | 7000
COc1ccc(-c2cnnn2-c2cc(OC)c(OC)c(OC)c2)cc1O | 12600
COc1ccc(-c2cnnn2-c2cc(OC)c(OC)c(OC)c2)cc1[N+](=O)[O-] | > 20000
COc1ccc(-c2cnnn2-c2cc(OC)c(OC)c(OC)c2)cc1N | 4800
COc1ccc(-c2cn(-c3cc(OC)c(OC)c(OC)c3)nn2)cc1N | > 20000
COc1ccc(-n2nncc2-c2cc(OC)c(OC)c(OC)c2)cc1O | 14000
COc1ccc(-c2cnnn2-c2cc(OC)c(OC)c(OC)c2)cc1Br | > 20000

Test system: MDA-MB-231
Test: Cytotoxicity against human MDA-MB-231 cells assessed as [3H]thymidine incorporation after 72 hrs by microplate scintillation counter
Format: functional, cell-based
Settings: not given
How it was run: as §1

Compound | IC50 [nM]
COc1ccc(-c2cnnn2-c2cc(OC)c(OC)c(OC)c2)cc1N | > 10
COc1ccc(/C=C\c2cc(OC)c(OC)c(OC)c2)cc1O [COMBRETASTATIN A4] | 6

Test system: not listed separately
Test: Cytotoxicity against human SKOV cells assessed as [3H]thymidine incorporation after 72 hrs by microplate scintillation counter
Format: functional, cell-based
Settings: not given
How it was run: as §1

Compound | IC50 [nM]
COc1ccc(-c2cnnn2-c2cc(OC)c(OC)c(OC)c2)cc1N | 4.9
COc1ccc(/C=C\c2cc(OC)c(OC)c(OC)c2)cc1O [COMBRETASTATIN A4] | 3.3

Test system: OVCAR
Test: Cytotoxicity against human OVCAR cells assessed as [3H]thymidine incorporation after 72 hrs by microplate scintillation counter
Format: functional, cell-based
Settings: not given
How it was run: as §1

Compound | IC50 [nM]
COc1ccc(-c2cnnn2-c2cc(OC)c(OC)c(OC)c2)cc1N | 4.7
COc1ccc(/C=C\c2cc(OC)c(OC)c(OC)c2)cc1O [COMBRETASTATIN A4] | 3.3

Test system: not listed separately
Test: Cytotoxicity against human WM35 cells assessed as [3H]thymidine incorporation after 72 hrs by microplate scintillation counter
Format: functional, cell-based
Settings: not given
How it was run: as §1

Compound | IC50 [nM]
COc1ccc(-c2cnnn2-c2cc(OC)c(OC)c(OC)c2)cc1N | 3.9
COc1ccc(/C=C\c2cc(OC)c(OC)c(OC)c2)cc1O [COMBRETASTATIN A4] | 2.5

Test system: not listed separately
Test: Cytotoxicity against human WM239 cells assessed as [3H]thymidine incorporation after 72 hrs by microplate scintillation counter
Format: functional, cell-based
Settings: not given
How it was run: as §1

Compound | IC50 [nM]
COc1ccc(-c2cnnn2-c2cc(OC)c(OC)c(OC)c2)cc1N | 5.1
COc1ccc(/C=C\c2cc(OC)c(OC)c(OC)c2)cc1O [COMBRETASTATIN A4] | 2.8
